ChEMBL document CHEMBL1933056, “Cytotoxic potential of novel 6,7-dimethoxyquinazolines” (Eur J Med Chem, 2012)
Activity calls are given as the source filed them. No cut-off for these calls is given here.

Key:
HCT-116 [1] = experiment: Cytotoxicity against p53-positive human HCT116 cells at 10 uM after 72 hrs by MTT assay; type: functional
HCT-116 [2] = experiment: Cytotoxicity against p53-deficient human HCT116 cells at 10 uM after 72 hrs by MTT assay; type: functional
HEY = experiment: Cytotoxicity against human HEY cells at 10 uM after 72 hrs by MTT assay; type: functional
In short: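 Single-concentration MTT screen, continuous 72 h exposure at 10 µM (diluted from a 10 mM DMSO stock). MTT was added at 0.5 mg/mL final for 4 h at 37 °C, the formazan was dissolved in DMSO and absorbance read at 570 nm. Result given as % cells killed, (1 − A/C) × 100, done in triplicate. HEY cells were grown in RPMI 1640 with 10% FBS and 2 mM glutamine.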

HCT-116 [3] = experiment: Cytotoxicity against p53-positive human HCT116 cells after 72 hrs by MTT assay; type: functional, cell-based; settings: HCT-116, 72 h
In short: (§1)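 Cells seeded, allowed to attach, then exposed to the drug continuously for 72 h over multiple doses. MTT was added at 0.5 mg/mL final for 4 h at 37 °C, solubilized in DMSO and read at 570 nm. Inhibition = (1 − A/C) × 100. IC50 was taken from a plot of log concentration versus % inhibition, assays in triplicate, with SD from at least three independent experiments.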

HCT-116 [4] = experiment: Cytotoxicity against p53-deficient human HCT116 cells after 72 hrs by MTT assay; type: functional, cell-based; settings: HCT-116, 72 h; in short: as §1
HCT-116 [5] = experiment: Anticlonogenic activity against p53-positive human HCT116 cells assessed as inhibition of colony formation at 0.1 to 20 uM after 24 hrs by crystal violet staining-based microscopic analysis; type: functional, cell-based
In short: (§2)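 Cells plated at 100 cells/well and left to attach overnight. Serial compound dilutions were applied for 24 h, followed by a PBS wash and culture in drug-free medium for 8-10 days until colonies formed. Colonies were fixed in 1% glutaraldehyde for 30 min, stained with 2% crystal violet for 30 min, imaged and counted. Values are the mean of at least three independent experiments.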

HCT-116 [6] = experiment: Anticlonogenic activity against p53-deficient human HCT116 cells assessed as inhibition of colony formation at 0.1 to 20 uM after 24 hrs by crystal violet staining-based microscopic analysis; type: functional, cell-based; in short: as §2
HCT-116 [7] = experiment: Growth inhibition of p53-positive human HCT116 cells at > 5 uM after 24 hrs by crystal violet staining-based microscopic analysis; type: functional, cell-based; in short: as §2
HCT-116 [8] = experiment: Growth inhibition of p53-deficient human HCT116 cells at > 5 uM after 24 hrs by crystal violet staining-based microscopic analysis; type: functional, cell-based; in short: as §2
HCT-116 [9] = experiment: Induction of cell cycle arrest in p53-deficient human HCT116 cells assessed as accumulation at G0/G1 phase at 1 uM after 24 hrs by flow cytometric analysis (reference value: 60%); type: functional
HCT-116 [10] = experiment: Induction of cell cycle arrest in p53-deficient human HCT116 cells assessed as accumulation at S phase at 1 uM after 24 hrs by flow cytometric analysis (reference value: 13.5%); type: functional
HCT-116 [11] = experiment: Induction of cell cycle arrest in p53-deficient human HCT116 cells assessed as accumulation at G2/M phase at 1 uM after 24 hrs by flow cytometric analysis (reference value: 24.5%); type: functional
HCT-116 [12] = experiment: Induction of cell cycle arrest in p53-deficient human HCT116 cells assessed as accumulation at G0/G1 phase at 1 uM after 48 hrs by flow cytometric analysis (reference value: 60%); type: functional
HCT-116 [13] = experiment: Induction of cell cycle arrest in p53-deficient human HCT116 cells assessed as accumulation at S phase at 1 uM after 48 hrs by flow cytometric analysis (reference value: 13.5%); type: functional
HCT-116 [14] = experiment: Induction of cell cycle arrest in p53-deficient human HCT116 cells assessed as accumulation at G2/M phase at 1 uM after 48 hrs by flow cytometric analysis (reference value: 24.5%); type: functional
HCT-116 [15] = experiment: Growth inhibition of p53-positive human HCT116 cells at > 1 uM after 24 hrs by crystal violet staining-based microscopic analysis; type: functional, cell-based; in short: as §2
HCT-116 [16] = experiment: Growth inhibition of p53-deficient human HCT116 cells at > 1 uM after 24 hrs by crystal violet staining-based microscopic analysis; type: functional, cell-based; in short: as §2

Structure (SMILES)	Activity (HCT-116 [1]) [%]	Activity (HCT-116 [2]) [%]	Activity (HEY) [%]	IC50 (HCT-116 [3]) [µM]	IC50 (HCT-116 [4]) [µM]	further results
CCCCn1c(-c2ccc(-c3nnn[nH]3)cc2)nc2cc(OC)c(OC)cc2c1=O	15	8	2			
COc1cc2nc(CNc3ccc(C(=O)O)cc3)[nH]c(=O)c2cc1OC	30	8	0.5			
COc1ccc(-c2nc(N)c3cc(OC)c(OC)cc3n2)cc1	21	42	17			
COc1cc2nc(-c3cccc(Cl)c3)[nH]c(=O)c2cc1OC	35	37	42			
CCCCn1c(-c2cccc(-c3nnn[nH]3)c2)nc2cc(OC)c(OC)cc2c1=O	13	3	4			
COc1cc2nc(Nc3ccc([N+](=O)[O-])cc3)nc(N)c2cc1OC	42	22	4			
COc1cccc(-c2nc(N)c3cc(OC)c(OC)cc3n2)c1	19	20	7			
COc1ccc(-c2nc(N=[N+]=[N-])c3cc(OC)c(OC)cc3n2)cc1	58	48	42	10	7	
COc1cc2nc(-c3cccc(C)c3)nc(N=[N+]=[N-])c2cc1OC	55	71	42	9	> 10	
COc1cc2nc(-c3ccccc3Cl)nc(N=[N+]=[N-])c2cc1OC	50	63	43	8	> 10	
COc1ccc(-c2nc3cc(OC)c(OC)cc3c(=O)[nH]2)cc1	10	3	2			
COc1cc2nc(-c3ccc(C)cc3)nc(N=[N+]=[N-])c2cc1OC	47	66	29	8	9	
COc1cc2nc(Cc3ccc(Cl)cc3)[nH]c(=O)c2cc1OC	63	57	49	9	> 10	
COc1cc2nc(CNc3ccc(NS(C)(=O)=O)cc3)[nH]c(=O)c2cc1OC	28	14	9			
COc1cc2nc(-c3cccc(Cl)c3)nc(N=[N+]=[N-])c2cc1OC	56	45	35	10	10	
COc1cc2nc(Nc3ccccc3-c3ccccc3NS(C)(=O)=O)nc(N)c2cc1OC	95	95	94	6	5	Activity (HCT-116 [5]): Active; Activity (HCT-116 [6]): Active; growth inhibition (GI) (HCT-116 [7]): Active; growth inhibition (GI) (HCT-116 [8]): Active; Activity (HCT-116 [9]): 61%; Activity (HCT-116 [10]): 14%; Activity (HCT-116 [11]): 23%; Activity (HCT-116 [12]): 54.5%; Activity (HCT-116 [13]): 9%; Activity (HCT-116 [14]): 34.5%
CCCCn1c(-c2cccc(NS(C)(=O)=O)c2)nc2cc(OC)c(OC)cc2c1=O	26	27	9			
COc1ccc(NCc2nc3cc(OC)c(OC)cc3c(=O)[nH]2)cc1	38	22	19			
COc1cc2nc(-c3ccccc3Cl)nc(N)c2cc1OC	18		4			
CCCCn1c(-c2ccc(NS(C)(=O)=O)cc2)nc2cc(OC)c(OC)cc2c1=O	6	4	0.5			
COc1cc2nc(-c3cccc(C)c3)nc(N)c2cc1OC	20	27	6			
COc1cc2nc(-c3cccc(NC(C)=O)c3)[nH]c(=O)c2cc1OC	16	22	12			
COc1cc2nc(Cc3cccc4ccccc34)[nH]c(=O)c2cc1OC	80	79	66	1.7	0.7	Activity (HCT-116 [5]): Active; Activity (HCT-116 [6]): Active; growth inhibition (GI) (HCT-116 [15]): Active; growth inhibition (GI) (HCT-116 [16]): Active
COc1cc2nc(CNc3cccc(NS(C)(=O)=O)c3)[nH]c(=O)c2cc1OC	34	31	23			
COc1cccc(-c2nc(N=[N+]=[N-])c3cc(OC)c(OC)cc3n2)c1	25	24	13			
COc1cc2nc(Cc3ccccc3Cl)[nH]c(=O)c2cc1OC	59	50	35	9	> 10	
COc1cc2nc(-c3ccc(C)cc3)nc(N)c2cc1OC	5	16	2			
CCCCn1c(-c2ccc(NC(C)=O)cc2)nc2cc(OC)c(OC)cc2c1=O	19	17	6			
COc1cc2nc(-c3cccc(Cl)c3)nc(N)c2cc1OC	19	2	3			
